Measurements of several laboratories.
Protocols differ between the studies behind these lines.
Target: Serine/threonine-protein kinase SIK2 (SIK2, Homo sapiens, UniProt Q9H0K1)

SMILES | assay | conditions | quantity | value
Cn1cncc1[C@](O)(COc1ccc(C#N)cc1-c1ccc(OC(F)(F)F)cc1)c1ccc(C#N)cc1 | cell-free assay, competition with immobilised ligand | 1 µM | remaining binding | 95%
Cn1cc(-c2cccc(N3CCc4c(sc5c4CC(C)(C)C5)C3=O)c2CO)cc(Nc2ccncn2)c1=O | enzyme activity, inhibitor | 1 µM | inhibition | 4%
COc1ncccc1-c1cnn2ccc(N3CCN(C(=O)OC(C)C)CC3)nc12 | binding, competition with immobilised ligand | 1 µM | remaining binding | 50%
CC(C)(C)c1cc(C=C(C#N)C#N)cc(Br)c1O | enzyme activity, inhibitor | 0.5 µM | remaining activity | 115%
O=C(NCc1ncc(C(F)(F)F)cc1Cl)c1ccc2c(c1)C1(CCS(=O)(=O)CC1)[C@H](C1CC1)N2S(=O)(=O)c1ccc(F)cc1 | cell-free assay, competition with immobilised ligand | 1 µM | remaining binding | 96%
Cn1cc(-c2cc(F)cc(N3CCn4c(cc5c4CCCC5)C3=O)c2CO)cc(Nc2ccc(N3CCN(C4COC4)CC3)cn2)c1=O | enzyme activity, inhibitor | 0.1 µM | inhibition | 13%
O=c1[nH]c2ccccc2n1C1CCN(Cc2ccc(-c3[nH]c4cc5ncnc5cc4nc3-c3ccccc3)cc2)CC1 | cell-free assay | 0.5 µM | remaining signal | 114%
Cc1nn(C)cc1-c1nc2c(N3CCN(Cc4ccc(Cl)cc4)CC3)c(Cl)cnc2[nH]1 | binding, competition with immobilised ligand | 1 µM | remaining binding | 36%
